According to EPA's CvTdb concentration-time database:

How the values were obtained:
[1] = system: rat; assay: concentration in expired air after dosing; conditions: dosed: 1,1,2-trichloroethane, 501 ppm, inhalation, duration: 6 hr
[2] = system: rat; assay: concentration in expired air after dosing; conditions: dosed: 1,1,2-trichloroethane, 501 ppm, inhalation, duration: 6 hr; remark: listed apart in the source
[3] = system: human; assay: concentration in blood after dosing; negative times count back from the end of exposure; conditions: inhalation
Outline: (§1)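 Sampling and analytical methods are those of each source and frequently went unreported. The concentration-versus-time and amount-versus-time points were compiled from published in vivo toxicokinetic studies and two structured collections. Most were digitised from plot screenshots with WebPlotDigitizer, with others copied from tables, in the reported units.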

[4] = system: human; assay: concentration in blood after dosing; conditions: dosed: 1,2,4-trimethylbenzene, inhalation, duration: 2 hr
Outline: as §1

[5] = system: human; assay: concentration in expired air after dosing; negative times count back from the end of exposure; conditions: dosed: 1,3-butadiene, 5 ppm, inhalation, duration: 120 min
Outline: as §1

[6] = system: rat; assay: concentration in blood after dosing; conditions: dosed: 1,3-butadiene, inhalation, duration: 6 hr, Sprague Dawley
[7] = system: rat; assay: concentration in plasma after dosing; conditions: dosed: benzo[a]pyrene, inhalation, duration: 4 hr, F344
[8] = system: rat; assay: concentration in lung after dosing; conditions: dosed: benzo[a]pyrene, inhalation, duration: 4 hr, F344

ClCC(Cl)Cl [1,1,2-trichloroethane]
concentration in expired air [ng/mL]
Conditions	[1]	[2]
0.1604 h	149	–
0.3009 h	215	–
0.4836 h	275	248
0.7365 h	258	321
0.9895 h	331	250
1.495 h	272	233
2.493 h	–	201
2.507 h	253	–
3.491 h	–	225
3.505 h	180	–
3.996 h	164	197
4.488 h	–	185
4.502 h	139	–
4.98 h	152	134
6.498 h	75.2	67.1
6.989 h	51.8	42.2
7.481 h	–	36.1
7.495 h	24.6	–
7.987 h	14.7	21.3
8.985 h	6.7	11.1
9.996 h	5.67	3.53
10.98 h	3.53	2.46
13 min	–	204
223 s	–	110

Cc1ccc(C)c(C)c1 [1,2,4-trimethylbenzene]
concentration in blood [nM], [3], dosed: 1,2,4-trimethylbenzene, duration: 2 hr
Conditions	2 ppm	25 ppm
0.1241 h	249	–
0.1793 h	–	3640
0.2345 h	237	–
0.2621 h	–	3110
0.5655 h	164	2420
0.9793 h	87.2	–
1.062 h	–	1610
1.476 h	95.1	–
1.531 h	–	1360
1.972 h	–	989
2.524 h	75.3	863
2.966 h	51.5	–
3.186 h	–	790
3.517 h	–	683
3.959 h	–	614
11.99 h	–	171
21.97 h	–	134
248 s	288	4170

concentration in blood [nM], [3], dosed: 1,2,4-trimethylbenzene, duration: 2 hr, during exposure
Conditions	2 ppm	25 ppm
-248 s	–	7990
-50 s	552	–
-1.917 h	–	2540
-1.89 h	147	–
-1.752 h	–	3540
-1.724 h	231	–
-1.476 h	291	4460
-1.255 h	–	6030
-1.228 h	327	–
-1.007 h	–	6090
-0.9793 h	409	–
-0.7862 h	–	6910
-0.731 h	433	–
-0.4828 h	516	–
-0.4552 h	–	7540
-0.2897 h	–	7180
-0.2345 h	506	–

concentration in blood [nM], [4]
Conditions	0.1793 h	0.2345 h	0.5655 h	0.5931 h	1.503 h	2.579 h	3.572 h
2 ppm	–	67.7	52.6	–	–	–	–
25 ppm	970	–	–	459	658	404	314

C=CC=C [1,3-butadiene]
[5]
Conditions	concentration in expired air [ppm]
0.1234 h	0.329
0.1404 h	0.298
0.1642 h	0.278
0.1948 h	0.278
0.2288 h	0.267
0.2661 h	0.267
0.3375 h	0.226
0.402 h	0.206
0.436 h	0.185
0.4734 h	0.175
0.5006 h	0.144
0.5447 h	0.144
0.6059 h	0.144
0.6602 h	0.123
0.701 h	0.123
0.7588 h	0.103
0.8029 h	0.103
0.8505 h	0.0823
0.9049 h	0.0823
16 s	4.55
77 s	0.782
126 s	0.535
200 s	0.473
249 s	0.35
334 s	0.37

Conditions	concentration in blood [nM]	concentration in expired air [ppm]
[5], -0.1653 h, during exposure	–	4.58
[5], -0.3284 h, during exposure	–	4.31
[5], -0.6614 h, during exposure	–	4.14
[5], -0.8313 h, during exposure	–	3.79
[5], -0.9977 h, during exposure	–	3.77
[5], -1.168 h, during exposure	–	4.56
[5], -1.331 h, during exposure	–	4.38
[5], -1.501 h, during exposure	–	3.62
[5], -1.67 h, during exposure	–	4.25
[5], -1.834 h, during exposure	–	3.95
[6], 1.898 h, 63 ppm	1290	–
[6], 1.898 h, 616 ppm	15300	–
[6], 1.898 h, 1249 ppm	31200	–
[6], 2.9 h, 63 ppm	1400	–
[6], 2.9 h, 616 ppm	17200	–
[6], 2.9 h, 1249 ppm	35400	–
[6], 3.895 h, 63 ppm	1250	–
[6], 3.895 h, 616 ppm	16500	–
[6], 3.903 h, 1249 ppm	38700	–
[6], 5.893 h, 616 ppm	18500	–
[6], 5.901 h, 63 ppm	1260	–
[6], 5.901 h, 1249 ppm	39600	–
[6], 5.931 h, 1249 ppm	9110	–
[6], 5.962 h, 1249 ppm	6000	–
[6], 5.977 h, 63 ppm	342	–
[6], 5.993 h, 616 ppm	4050	–
[6], 6.016 h, 1249 ppm	7440	–
[6], 6.077 h, 63 ppm	286	–
[6], 6.092 h, 616 ppm	2800	–
[6], 6.092 h, 1249 ppm	4210	–
[6], 6.176 h, 1249 ppm	4260	–
[6], 6.184 h, 616 ppm	3100	–
[6], 6.23 h, 63 ppm	198	–
[6], 6.314 h, 63 ppm	181	–
[6], 6.329 h, 616 ppm	2350	–
[6], 6.391 h, 63 ppm	101	–

CCCCOCCO [2-butoxyethanol]
[3], dosed: 2-butoxyethanol, 20 ppm, duration: 2 hr
Conditions	concentration in blood [nM]
0.1474 h	4330
0.3298 h	3310
0.4842 h	3420
0.6526 h	2200
1.004 h	1410
1.326 h	1000
1.663 h	1090
1.986 h	987
25 s	7200
227 s	4220

[3], dosed: 2-butoxyethanol, 20 ppm, duration: 2 hr, during exposure
Conditions	concentration in blood [nM]
-1.916 h	2830
-1.832 h	2770
-1.677 h	4530
-1.34 h	5020
-1.018 h	7010
-0.6807 h	7200
-0.3438 h	7400

Oc1ccc2cc3ccc4cccc5ccc(c2c1)c3c45 [9-hydroxy benzo[a]pyrene]
Conditions	concentration in lung, 0.05 h [ng/mL]	concentration in lung, 1 h [ng/mL]	concentration in lung, 2 h [ng/mL]	concentration in lung, 4 h [ng/mL]	concentration in plasma, 0.5 h [ng/mL]	concentration in plasma, 1 h [ng/mL]	concentration in plasma, 2 h [ng/mL]	concentration in plasma, 4 h [ng/mL]
[7], 0.1 mg/m^3, female	–	–	–	–	0.0614	0.243	0.122	0.00678
[7], 0.1 mg/m^3, male	–	–	–	–	0.1	0.302	0.102	0.0105
[7], 1 mg/m^3, female	–	–	–	–	0.339	5.95	0.303	0.00674
[7], 1 mg/m^3, male	–	–	–	–	0.606	8.58	0.97	0.00272
[7], 2.5 mg/m^3, female	–	–	–	–	4.93	29.3	5.63	0.276
[7], 2.5 mg/m^3, male	–	–	–	–	5.6	33.1	7.14	0.363
[8], 0.1 mg/m^3, female	0.389	3.61	0.814	0.209	–	–	–	–
[8], 0.1 mg/m^3, male	0.387	3.82	1.62	0.206	–	–	–	–
[8], 1 mg/m^3, female	11.8	15.5	14.6	1.6	–	–	–	–
[8], 1 mg/m^3, male	4.34	14.2	4.36	2.55	–	–	–	–
[8], 2.5 mg/m^3, female	23.9	52.2	12.3	1.49	–	–	–	–
[8], 2.5 mg/m^3, male	21.7	48.1	8.15	3.18	–	–	–	–

CN1CCCC1=O [N-methyl-2-pyrrolidone]
[3], dosed: N-methyl-2-pyrrolidone, male
Conditions	concentration in blood [ng/mL]
0 h, 10 mg/m^3, duration: 8 hr	470
0.8235 h, 53 mg/m^3, duration: 8 hr	2010
0.9269 h, 80 mg/m^3, duration: 6 hr 10min	942
0.9412 h, 10 mg/m^3, duration: 8 hr	503
0.9412 h, 24 mg/m^3, duration: 8 hr	701
0.986 h, 10 mg/m^3, duration: 6 hr 10min	194
0.986 h, 40 mg/m^3, duration: 6 hr 10min	412
1.824 h, 24 mg/m^3, duration: 8 hr	492
1.824 h, 53 mg/m^3, duration: 8 hr	1300
1.882 h, 10 mg/m^3, duration: 8 hr	244
1.932 h, 10 mg/m^3, duration: 6 hr 10min	153
1.932 h, 80 mg/m^3, duration: 6 hr 10min	723
2.109 h, 40 mg/m^3, duration: 6 hr 10min	346
3.765 h, 10 mg/m^3, duration: 8 hr	139
3.765 h, 24 mg/m^3, duration: 8 hr	277
3.765 h, 53 mg/m^3, duration: 8 hr	757
3.823 h, 40 mg/m^3, duration: 6 hr 10min	253
3.823 h, 80 mg/m^3, duration: 6 hr 10min	516
4.06 h, 10 mg/m^3, duration: 6 hr 10min	146
7.882 h, 53 mg/m^3, duration: 8 hr	305
7.941 h, 24 mg/m^3, duration: 8 hr	189
8 h, 10 mg/m^3, duration: 8 hr	123
18.01 h, 80 mg/m^3, duration: 6 hr 10min	92.6
18.25 h, 40 mg/m^3, duration: 6 hr 10min	18.6
18.6 h, 10 mg/m^3, duration: 6 hr 10min	55.7
19.88 h, 53 mg/m^3, duration: 8 hr	91.4
19.94 h, 10 mg/m^3, duration: 8 hr	85.9
19.94 h, 24 mg/m^3, duration: 8 hr	63.9
145 s, 80 mg/m^3, duration: 6 hr 10min	1530

[3], dosed: N-methyl-2-pyrrolidone, male, during exposure
Conditions	concentration in blood [ng/mL]
-281 s, 40 mg/m^3, duration: 6 hr 10min	645
-212 s, 24 mg/m^3, duration: 8 hr	806
-212 s, 53 mg/m^3, duration: 8 hr	2610
-68 s, 10 mg/m^3, duration: 6 hr 10min	308
-4.118 h, 53 mg/m^3, duration: 8 hr	1610
-4 h, 10 mg/m^3, duration: 8 hr	342
-4 h, 24 mg/m^3, duration: 8 hr	971
-3.211 h, 80 mg/m^3, duration: 6 hr 10min	963
-3.034 h, 10 mg/m^3, duration: 6 hr 10min	182
-3.034 h, 40 mg/m^3, duration: 6 hr 10min	449
